# From PubChem BioAssay
# procasp3 activ = activates human procaspase-3; 0.11% of 330,000 active; activation, % at 8.5 µM; recombinant procaspase-3 D3A, Ac-DEVD-pNA absorbance 405 nm; P42574; AID 463141;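 active = activation above the mean of all tested compounds plus 3 SD, cut at about 21% in these data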;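 note: 0% = DMSO alone and 100% = DMSO wells spiked with extra 5 µM PC-3 D3A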
# Target sequence (P42574 whole entry D9A/D28A/D175A): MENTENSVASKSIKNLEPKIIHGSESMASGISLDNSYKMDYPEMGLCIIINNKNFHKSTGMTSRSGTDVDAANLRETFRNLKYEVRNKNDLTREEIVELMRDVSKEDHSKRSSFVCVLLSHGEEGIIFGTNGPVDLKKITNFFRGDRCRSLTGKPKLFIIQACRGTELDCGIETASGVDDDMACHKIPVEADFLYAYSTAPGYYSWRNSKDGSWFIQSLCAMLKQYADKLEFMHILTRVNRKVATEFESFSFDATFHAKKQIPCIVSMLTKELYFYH
#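 material = Procaspase-3 D3A mutant | probe or stimulus = Ac-DEVD-pNA | compound = single dose, 8.5 µM nominal compound, 0.8% DMSO | timing = 1 h preincubation, 2 h reaction | measured by = 405 nm absorbance of p-nitroaniline, reads at 0 and 120 min | benchmarks = DMSO-only low control, 5 µM PC-3 D3A high control | repeats = singlicate, each compound tested once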
# GAA850 FXN act = frataxin GAA850 promoter activation. HEK293 lucGAA850 FXN promoter luciferase reporter, 24 h; percent of 10 µM SAHA response. activation, % at 6 µM. 0.56% of 360,000 active. AID 540364;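 active = activation above the average of all compounds screened plus 3 SD, cutoff fixed separately per campaign, cut at about 7.5% in these data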;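 note: 0% = DMSO wells and 100% = 10 µM SAHA wells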
# Neddylation inh = inhibitors of human cullin neddylation | TR-FRET cullin neddylation, biochemical | inhibition, % at 25 µM | 0.58% of 360,000 active | AID 651699; in the data active = inhibition above about 36%
# proCasp7 act = counter-screen: procaspase-7 (human) activation; P55210; recombinant procaspase-7, Ac-DEVD-pNA absorbance 405 nm; D23A/D198A/D206A triple mutant, cannot self-cleave; scale: DMSO 0, 5 µM enzyme 100; activation, % at 8.5 µM; 0.093% of 330,000 active; AID 463210;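 active = percent activation above the screen-wide mean plus 3 SD, cut at about 25% in these data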
# Target sequence (P55210 whole entry D23A/D198A/D206A): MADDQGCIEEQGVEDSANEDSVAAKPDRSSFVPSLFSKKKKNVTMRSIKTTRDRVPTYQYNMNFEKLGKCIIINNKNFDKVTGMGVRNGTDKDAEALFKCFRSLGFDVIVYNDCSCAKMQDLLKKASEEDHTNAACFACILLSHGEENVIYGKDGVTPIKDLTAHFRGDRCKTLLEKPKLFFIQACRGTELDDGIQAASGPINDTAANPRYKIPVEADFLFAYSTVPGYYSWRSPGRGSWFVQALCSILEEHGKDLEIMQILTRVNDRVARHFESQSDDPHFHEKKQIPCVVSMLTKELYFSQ
#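 Material: Procaspase-7 triple mutant (PC-7 D3A) | Quantity: 2 µM procaspase-7 mutant as dispensed | Reagent: DEVD-pNA substrate | Times: 1 h preincubation, 2 h reaction | Technique: 405 nm absorbance of p-nitroaniline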
# HIF activator = HIF pathway transcriptional activation; U2OS HRE-luciferase reporter, luminescence; normalized: DMSO 0%, desferrioxamine 100%; activation, % at 7.5 µM (by protocol); 0.32% of 300,000 active;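 active = mean activation of at least 10% of the iron chelator positive control signal, with at least half of replicates also reaching 10%; inconclusive = mean and replicate majority disagree about reaching 10%; inactive = mean and most replicates under 10%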
# Calb FLC = C. albicans growth modulation with fluconazole | AID 1979 | C. albicans CaCi-2 + fluconazole, Alamar Blue growth, 48 h | growth inhibition, % (test concentration not listed) | 0.57% of 300,000 active;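 active = growth inhibition above about 58% in most replicates, limit read from the data, passing the limit was not always enough; inconclusive = exactly half the replicates above a set limit; inactive = most replicates below a set limit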;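 note: all wells also contain fluconazole at 8 µg/ml as a sub-toxic cotreatment; 0% = median of DMSO wells and 100% = median of geldanamycin control wells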
# The depositor's hits bear a star; ? = inconclusive; · = no result shown. This is a sample that favours compounds with a hit; in the whole collection about 1.9% have one here.
SMILES,procasp3 activ,GAA850 FXN act,Neddylation inh,proCasp7 act,HIF activator,Calb FLC
CN1CCc2cc3c(c4c2C1Cc1ccccc1-4)OCO3 (stereo not given),5,1,2,-6,2,92*
COc1cc2c3c(c1OC)Oc1ccc(cc1)C[C@H]1c4c(cc(OC)c(OC)c4Oc4ccc(cc4)C[C@@H]3N(C)CC2)CCN1C,6,-9,0,4,·,·
CC1=CC(O)C(O)C2(C)C1CC1OC(=O)CC3C(C)C(O)C(=O)C2C13CO (stereo not given),·,-2,12,·,·,·
COC(=O)[C@]12OC[C@]34C([C@@H](O)[C@@H]1O)[C@]1(C)CC(=O)C(O)=C(C)[C@@H]1C[C@H]3OC(=O)[C@H](O)[C@@H]24 (stereo not given in full),6,-6,-8,-1,21*,2
O=[N+]([O-])c1ccc(C[n+]2c(-c3ccccc3)cc(-c3ccccc3)cc2-c2ccccc2)cc1,1,-1,·,5,0,107*
CN(C)C1CCc2[nH]c3c(F)cc(F)cc3c2C1 (stereo not given),·,2,-3,·,·,·
c1ccc(-c2cc(-c3ccccc3)[n+](-c3ccccc3)c(-c3ccccc3)c2)cc1,5,-6,-4,-6,1,?
Nc1ccc2ccc3cccc[n+]3c2c1,-11,-2,-6,-12,1,0
CNC(=O)Oc1cc2c(cc1C(C)(C)C)CCC2,·,-3,-3,·,·,·
Cc1ccc(N2C(=O)NC(=O)/C(=C/c3ccoc3)C2=O)cc1,·,0,98*,·,·,·
C=C1C(=O)O[C@@H]2C[C@@H](C)[C@H]3C=CC(=O)[C@]3(O)C[C@@H]12,-2,14*,1,-8,3,26
Nc1c(C(=O)OCc2ccccc2)c2nc3ccccc3nc2n1Cc1cccs1,-1,-4,30,-6,0,6
C[C@@H]1CN([C@H](C)CO)C(=O)CCCn2nncc2CO[C@@H]1CN(C)C(=O)Oc1cccc2ccccc12,·,-2,4,·,·,·
NC(=O)c1ccc(N)nc1,·,-2,6,·,·,·
O=c1c2ccccc2nc(/C=C/c2ccc([N+](=O)[O-])o2)n1-c1ccc(O)cc1,·,-13,-5,·,-3,98*
c1ccc(CN2CCc3nc4ccccc4cc3C2)cc1,10,3,4,11,2,76*
COC(=O)C1=Nc2ccccc2/C1=C\c1c(O)n(-c2cc(OC)ccc2OC)c(=O)[nH]c1=O,-6,3,5,-1,548*,15
CCC(=O)[C@@H](C)[C@@H](O)[C@H](C)C[C@@H](C)C1OC(=O)C[C@@]2(O)CC=C(C)C(O2)C(C)=CCCC[C@H](O[C@H]2C[C@@H](OC(N)=O)[C@H](O)[C@@H](C)O2)C=C[C@H](C)C[C@H]1C (stereo not given in full),·,·,-6,·,·,·
O=P(N1CC1)(N1CC1)N1CCc2ccccc21,·,1,2,·,·,·
COc1cccc(C(=O)C2CCCN(Cc3cccc4c3OCO4)C2)c1 (stereo not given),13,-2,-3,3,0,108*
Cc1cccc(N2C(=O)NC(=O)/C(=C/c3cc4c(cc3[N+](=O)[O-])OCO4)C2=O)c1,-12,4,49*,-12,0,32
FC(F)(F)c1ccc2c(c1)NP(=S)(N1CCOCC1)c1nccn1-2 (stereo not given),2,1,3,5,69*,5
CC(=O)O[C@@H]1/C=C/[C@](C)(O)C[C@@H](C)C/C=C/[C@H]2[C@@H]3O[C@]3(C)[C@@H](C)[C@H]3[C@H](Cc4ccccc4)NC(=O)[C@@]312,3,18*,-3,2,-2,1
CC(C)(C)n1nnnc1C(C1CC1)N1CCC2(CC1)C(=O)NCN2c1ccccc1 (stereo not given),·,·,2,·,·,·
CCCCCCCCCCCCCCCC[N+](C)(C)C,-26,-1,-8,20,1,102*
SMILES,procasp3 activ,GAA850 FXN act,Neddylation inh,proCasp7 act,HIF activator,Calb FLC
Cc1ccc(N2C(=O)NC(=O)/C(=C/c3cnn(-c4ccc(C)cc4)c3)C2=O)cc1,-20,0,9,-26,0,-6
C[n+]1c(-c2ccccc2)c2cc(N)ccc2c2ccc(N)cc21,5,-2,-89,-6,1,93*
CCOc1ccc(-c2c(C)n(-c3ccc(OCC)cc3)c3[n+]2CCCCC3)cc1,2,-8,-4,-9,2,87*
Cc1ccc(N2C(=O)NC(=O)/C(=C/C=C/c3ccco3)C2=O)cc1,-20,5,5,-15,1,7
Cc1ccc(-c2cc(-c3ccc(C)cc3)[n+](-c3ccccc3)c(-c3ccc(C)cc3)c2)cc1,-3,-14,45*,2,-1,106*
O=C1NC(=O)C(=Cc2cc3c(cc2[N+](=O)[O-])OCO3)C(=O)N1,-15,2,9,-18,0,7
CN(C)c1ccc(-[n+]2c(-c3ccccc3)cc(-c3ccccc3)cc2-c2ccccc2)cc1,·,-15,-41,·,0,90*
O=C(O)CCCc1ccc(N(CCCl)CCCl)cc1,-6,0,-5,-7,0,9
Cc1nc2ccccc2c(=O)n1/N=C/c1cc(Br)cc(Br)c1O,-1,2,72*,-4,181*,7
O=C1N[C@H](Cc2ccccc2)C(=O)N2[C@@H]3[C@H](C[C@@H]12)c1ccccc1N3OOSc1ccccc1,1,-1,-17,0,-1,-1
CCN(CC)CCNCc1nc2ccccc2c(=O)n1-c1ccc(F)cc1,7,0,6,-6,60*,?
CN1CN(c2ccccc2)C2(CCN(CCCSc3ccccc3NC(=O)/C=C/c3ccccc3)CC2)C1=O,·,-13,-5,·,·,·
Cc1cccc(C)c1-n1nnnc1C(c1ccnc2ccccc12)N1CCC2(CC1)C(=O)NCN2c1ccccc1 (stereo not given),·,·,2,·,·,·
O=C(c1cc(Br)ccc1Cl)N1CCC2(CC1)OCCO2,7,-2,-10,2,421*,-5
CC(=O)O[C@@H]1/C=C/[C@](C)(O)C[C@@H](C)C/C=C/[C@H]2[C@H](O)[C@@](C)(O)[C@@H](C)[C@H]3[C@H](Cc4ccccc4)NC(=O)[C@@]312,4,0,-1,-6,0,-2
Cn1c(NN=O)nc2ccccc21,-19,5,-16,4,66*,82
COc1nc2ccccc2nc1N1CC1,·,·,29,·,·,·
COC(=O)C1=C(c2ccc(OCc3ccccc3)cc2)C[C@@H]2CC[C@H]1N2C(=O)NCc1ccccc1C(F)(F)F,·,-10,-4,·,·,·
Cc1ccc(-c2cc(-c3ccccc3)cc(-c3ccccc3)[n+]2-c2ccccc2)cc1,-4,-11,24,-4,-1,86*
CCCCCn1c(=O)c(C(=O)NCc2ccncc2)c(O)c2ccccc21,5,0,-41,11,1,84*
